Blank lines part the entries; values can stand above or below the molecule they belong to.
How the values were obtained:
Assay type in all cases: ADME
Liver microsome = assay: Drug metabolism in human liver microsomes assessed as 17-epiestriol-16-glucuronide formation after 15 to 60 mins by Michaelis-Menten equation analysis in presence of UDPGA
How it was run: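 Pooled human liver microsomes (30 donors), 0.5 or 10 µg, with alamethicin at 5% of total protein. Incubated with 50 mM phosphate pH 7.4, 10 mM MgCl₂, 5 mM UDPGA and 10% DMSO for 15–60 min at 37°C. Each glucuronide regioisomer quantified by HPLC, in triplicate, with substrate consumption at or below 10%.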

[1] = target: T1, UDP-glucuronosyltransferase 2B7 (Homo sapiens, UniProt P16662); assay: Drug metabolism assessed as recombinant human C-terminal His-tagged UGT2B7-mediated 17-epiestriol-17-glucuronide formation at 4 mg after 5 hrs by NMR spectroscopic analysis in presence of UDPGA; settings: recombinant enzyme
T1 sequence (P16662 whole entry): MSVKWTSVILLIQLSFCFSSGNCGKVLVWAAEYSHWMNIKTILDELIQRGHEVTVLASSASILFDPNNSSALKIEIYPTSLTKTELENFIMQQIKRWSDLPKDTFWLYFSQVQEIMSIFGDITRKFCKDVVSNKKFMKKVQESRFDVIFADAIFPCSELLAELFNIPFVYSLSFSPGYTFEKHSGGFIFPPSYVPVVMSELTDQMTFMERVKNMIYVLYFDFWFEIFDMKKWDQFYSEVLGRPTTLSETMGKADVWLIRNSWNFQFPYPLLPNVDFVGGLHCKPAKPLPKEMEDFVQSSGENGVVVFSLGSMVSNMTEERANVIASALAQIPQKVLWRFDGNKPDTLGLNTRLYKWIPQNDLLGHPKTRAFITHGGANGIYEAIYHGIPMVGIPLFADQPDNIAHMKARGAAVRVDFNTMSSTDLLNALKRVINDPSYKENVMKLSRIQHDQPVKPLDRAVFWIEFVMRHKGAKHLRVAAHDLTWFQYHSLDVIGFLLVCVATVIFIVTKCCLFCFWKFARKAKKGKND
How it was run: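 Preparative biosynthesis: 4 mg 17-epiestriol with fresh UGT2B7-enriched insect-cell homogenate (about 500 mg total protein) in 25 ml. Contained 50 mM phosphate pH 7.4, 10 mM MgCl₂, 50 mM UDPGA and 10% DMSO. Glucuronides fractionated by HPLC with 0.1% HCOOH eluent and 280 nm UV, then concentrated and lyophilized for NMR.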

[2] = target: T2, UDP-glucuronosyltransferase 1A3 (Homo sapiens, UniProt P35503); assay: Drug metabolism assessed as recombinant human C-terminal His-tagged UGT1A3-mediated 13-epiestradiol-3-glucuronide formation at 200 uM after 15 to 60 mins by HPLC analysis in presence of UDPGA; settings: recombinant enzyme
T2 sequence (P35503 whole entry): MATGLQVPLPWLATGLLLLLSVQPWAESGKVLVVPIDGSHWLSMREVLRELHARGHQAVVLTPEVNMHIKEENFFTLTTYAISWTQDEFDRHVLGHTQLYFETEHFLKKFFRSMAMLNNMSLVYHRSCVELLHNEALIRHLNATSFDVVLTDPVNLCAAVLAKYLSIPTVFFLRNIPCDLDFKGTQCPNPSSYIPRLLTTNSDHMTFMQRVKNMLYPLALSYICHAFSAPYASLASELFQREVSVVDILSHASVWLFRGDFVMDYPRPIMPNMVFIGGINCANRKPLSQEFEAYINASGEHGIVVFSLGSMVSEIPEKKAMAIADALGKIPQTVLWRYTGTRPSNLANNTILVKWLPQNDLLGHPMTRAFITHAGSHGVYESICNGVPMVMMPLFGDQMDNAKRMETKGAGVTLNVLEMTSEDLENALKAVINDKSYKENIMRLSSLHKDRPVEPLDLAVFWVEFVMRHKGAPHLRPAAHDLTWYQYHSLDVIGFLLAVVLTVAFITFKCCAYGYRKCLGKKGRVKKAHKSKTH
How it was run: (§1)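 Screening at a single substrate concentration of 200 μM, in triplicate. The reaction used 5 or 50 µg of UGT-enriched insect cell membranes in 50 mM phosphate pH 7.4 with 10 mM MgCl₂ and 5 mM UDPGA, 10% final DMSO. Incubation was 15–60 min at 37°C. Perchloric acid stopped the reaction and supernatants were analysed by HPLC. Controls lacked UDPGA. Rates were normalized to relative UGT expression level.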

[3] = target: T3, UDP-glucuronosyltransferase 2A1 (Homo sapiens, UniProt P0DTE4); assay: Drug metabolism assessed as recombinant human C-terminal His-tagged UGT2A1-mediated 16-epiestriol-17-glucuronide formation at 200 uM after 15 to 60 mins by HPLC analysis in presence of UDPGA; settings: recombinant enzyme; how it was run: as §1
T3 sequence (P0DTE4 whole entry): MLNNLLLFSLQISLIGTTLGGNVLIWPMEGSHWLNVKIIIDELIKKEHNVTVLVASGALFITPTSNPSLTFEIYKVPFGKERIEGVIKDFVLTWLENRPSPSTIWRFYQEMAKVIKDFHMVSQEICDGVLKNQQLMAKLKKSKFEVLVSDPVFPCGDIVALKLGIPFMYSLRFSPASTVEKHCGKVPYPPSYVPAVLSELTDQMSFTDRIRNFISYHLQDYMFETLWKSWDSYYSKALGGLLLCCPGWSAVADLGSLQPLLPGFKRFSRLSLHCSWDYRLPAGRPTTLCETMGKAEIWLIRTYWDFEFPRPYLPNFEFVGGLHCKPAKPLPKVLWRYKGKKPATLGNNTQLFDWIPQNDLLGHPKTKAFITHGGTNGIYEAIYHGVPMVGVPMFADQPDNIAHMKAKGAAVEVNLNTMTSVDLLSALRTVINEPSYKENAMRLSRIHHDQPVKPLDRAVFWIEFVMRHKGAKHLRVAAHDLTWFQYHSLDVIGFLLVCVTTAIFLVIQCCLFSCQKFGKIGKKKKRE

[4] = target: T4, UDP-glucuronosyltransferase 1A1 (Homo sapiens, UniProt P22309); assay: Drug metabolism assessed as recombinant human C-terminal His-tagged UGT1A1-mediated estriol-3-glucuronide formation at 200 uM after 15 to 60 mins by HPLC analysis in presence of UDPGA; settings: recombinant enzyme; how it was run: as §1
T4 sequence (P22309 whole entry): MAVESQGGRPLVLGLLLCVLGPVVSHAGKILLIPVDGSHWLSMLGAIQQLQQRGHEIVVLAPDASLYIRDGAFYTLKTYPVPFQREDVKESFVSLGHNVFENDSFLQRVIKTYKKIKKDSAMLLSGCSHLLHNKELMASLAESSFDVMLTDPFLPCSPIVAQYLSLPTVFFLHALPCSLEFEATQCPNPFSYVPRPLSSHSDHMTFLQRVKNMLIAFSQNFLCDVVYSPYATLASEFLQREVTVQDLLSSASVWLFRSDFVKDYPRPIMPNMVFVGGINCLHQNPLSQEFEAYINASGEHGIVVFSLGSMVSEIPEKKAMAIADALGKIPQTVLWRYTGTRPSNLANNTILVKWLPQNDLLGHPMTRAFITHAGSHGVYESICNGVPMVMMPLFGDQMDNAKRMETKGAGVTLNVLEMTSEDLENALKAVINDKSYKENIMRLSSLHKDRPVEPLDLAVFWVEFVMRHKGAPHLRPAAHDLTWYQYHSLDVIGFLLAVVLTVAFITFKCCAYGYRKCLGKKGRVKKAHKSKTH

Km (Liver microsome): 7.8 µM
Vmax (Liver microsome): 128 pmol/min/mg
Drug metabolism [1]: metabolite_detected
Structure (SMILES): C[C@]12CC[C@@H]3c4ccc(O)cc4CC[C@H]3[C@@H]1C[C@@H](O)[C@H]2O

Drug metabolism [2]: metabolite_detected
Structure (SMILES): C[C@@]12CC[C@@H]3c4ccc(O)cc4CC[C@H]3[C@@H]1CC[C@@H]2O

Drug metabolism [3]: metabolite_detected
Structure (SMILES): C[C@]12CC[C@@H]3c4ccc(O)cc4CC[C@H]3[C@@H]1C[C@H](O)[C@@H]2O [EPIESTRIOL]

Drug metabolism [4]: metabolite_detected
Structure (SMILES): C[C@]12CC[C@@H]3c4ccc(O)cc4CC[C@H]3[C@@H]1C[C@@H](O)[C@@H]2O [ESTRIOL]

— ChEMBL document CHEMBL3525985, “Regiospecificity and stereospecificity of human UDP-glucuronosyltransferases in the glucuronidation of estriol, 16-epiestriol, 17-epiestriol, and 13-epiestradiol” (Drug Metab Dispos, 2013)
